Results: PMC4363136 (Biochemical pharmacology, 2014)
One block for each molecule: values may come before it.

Key:
PC-3 cells [1] = test: Immunofluorescence confocal microscopy of spindle morphology; format: cell-based, human; conditions: 12h and 24h
Procedure, shortened: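 PC-3 cells were grown on glass coverslips and exposed to test compound for 12 h or 24 h. Cells were fixed in −20 °C methanol for 10 min, then blocked in 2% BSA/PBS at 37 °C for 1 h. They were stained with anti-α- and anti-γ-tubulin (1:1000, 45 min, 37 °C) and Alexa Fluor 488/555 secondaries (1:1000, 45 min, 37 °C). DNA was stained with DAPI. Slides were mounted in antifade and imaged by confocal microscopy.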

HeLa cells = test: MTT cell proliferation assay, HeLa; format: cell-based; conditions: 48 h
Procedure, shortened: (§1)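 Cell lines were grown in medium with 10% FBS and 1% penicillin/streptomycin: PC-3 in RPMI; HeLa, MIA PaCa-2 and T24 in DMEM. Cells were seeded at 5×10^3 per well, attached overnight, then given test compound (0–500 µM, from PBS solution, diluted in medium) for 48 h. MTT was added for 4 h and formazan dissolved in DMSO. A570 was read. IC50 is the concentration giving 50% inhibition of proliferation.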

MAPs-rich tubulin = test: Light scattering assay of MAPs-rich tubulin polymerization; format: biochemical, goat; conditions: 50 µM compound, 1 mg/ml MAPs-rich tubulin, 37°C, 400 nm
MIA PaCa-2 cells = test: MTT cell proliferation assay, MIA PaCa-2; format: cell-based
Procedure, shortened: as §1

[2] = Pharmacokinetics after intravenous administration; format: in vivo, CD-1 mice
Procedure, shortened: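 Male CD-1 mice, fasted 3 h, received a single IV dose of test compound at 5 mg/kg in water. Blood was sampled sparsely from the retro-orbital plexus at 5 min–24 h into K2EDTA. Plasma was protein-precipitated with acetonitrile and 7-hydroxynoscapine internal standard, then quantified by positive-mode MRM LC-MS/MS (calibration 1 ng/mL–1 µg/mL). Non-compartmental analysis: linear-trapezoid AUC, CL and Vss from IV data, C0 back-extrapolated.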

PC-3 cells [3] = test: MTT cell proliferation assay, PC-3; format: cell-based, human
Procedure, shortened: as §1

[4] = Pharmacokinetics after oral administration; format: in vivo, CD-1 mice; conditions: for Fold increase in F compared to Nos: oral 50 mg/kg
Procedure, shortened: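 Male CD-1 mice (3 per group), fasted 3 h, were dosed once by oral gavage at 50 mg/kg in water. Plasma was collected by sparse retro-orbital sampling at 5 min–24 h. Samples were acetonitrile-precipitated with internal standard and assayed by LC-MS/MS (1 ng/mL–1 µg/mL). Non-compartmental analysis: linear-trapezoid AUClast, Cmax taken as observed. F is dose-normalized oral AUClast over IV (5 mg/kg) AUClast.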

T24 bladder cancer cells = test: MTT cell proliferation assay, T24; format: cell-based
Procedure, shortened: as §1

pure tubulin [5] = test: Light scattering assay of pure tubulin polymerization; format: biochemical, goat; conditions: 10 µM tubulin, 1M monosodium glutamate
pure tubulin [6] = test: GTPase activity assay; format: biochemical, goat; conditions: 50 µM compound, compared to control
MAPs rich tubulin = test: GTPase activity assay; format: biochemical, goat; conditions: different concentrations of compound, 10 min
[7] = oral gavage 50 mg/kg, CD-1 mice, plasma
[8] = male, CD-1, mouse, plasma, iv, 5 mg/kg
[9] = male, CD-1, mouse, plasma, po, 50 mg/kg

Compound: COc1ccc2c(c1OCCC[N+](C)(C)C)C(=O)O[C@@H]2[C@H]1c2c(c(Br)c3c(c2OC)OCO3)CCN1C.[Br-] [Compound 8a, 3-(((S)-1-((R)-9-bromo-4-methoxy-6-methyl-5,6,7,8-tetrahydro-[1,3]dioxolo[4,5-g]isoquin-olin-5-yl)-5-methoxy-3-oxo-1,3-dihydroisobenzofuran-4-yl)oxy)-N,N,N-trimethylpropan-1-aminium bromide]
Percent decrease in light scattering of MAP-tubulin (MAPs-rich tubulin): 30 ± 12%

Compound: COc1ccc2c(c1OCCCCS(=O)(=O)O)C(=O)O[C@@H]2[C@H]1c2c(cc3c(c2OC)OCO3)CCN1C [Compound 6b, 4-(((S)-5-methoxy-1-((R)-4-methoxy-6-methyl-5,6,7,8-tetrahydro-[1,3]dioxolo[4,5-g]isoquinolin-5-yl)-3-oxo-1,3-dihydroisobenzofuran-4-yl)oxy)butane-1-sulfonic acid]
spindle / mitotic phenotype (PC-3 cells [1]): induced a multipolar phenotype
% Decrease in light scattering of pure tubulin (pure tubulin [5]; 10 µM compound): 14±6%
% Decrease in light scattering of pure tubulin (pure tubulin [5]; 25 µM compound): 25±7.6%
% Decrease in light scattering of pure tubulin (pure tubulin [5]; 50 µM compound): 35±7.2%
change in GTPase activity of pure tubulin (pure tubulin [6]): did not change significantly
IC50 (HeLa cells; Homo sapiens): 66 µM
Percent decrease in light scattering of MAP-tubulin (MAPs-rich tubulin): 74 ± 13%
IC50 (MIA PaCa-2 cells; Homo sapiens, MIA PaCa-2, 48 h): 30 µM
AUC(0-t) [2, 8]: 198 ng·h/mL
C0 [2, 8]: 502 ng/mL
Vd [2, 8]: 9.53 L/kg
clearance [2, 8]: 369 mL/min/kg
half-life [2, 8]: 37.8 min
IC50 (PC-3 cells [3]; Homo sapiens, PC-3, 48 h): 19 µM
change in GTPase activity of MAPs-rich tubulin (MAPs rich tubulin): increased significantly
AUC(0-t) [4, 9]: 611 ng·h/mL
Tmax [4, 9]: 4.8 min
bioavailability [4, 9]: 27%
Cmax ([4]; oral gavage 50 mg/kg, CD-1 mice, plasma, 50 mg/kg): 2970 ± 60 ng/mL
IC50 (T24 bladder cancer cells; 48 h): 3.3 µM

Compound: COc1ccc2c(c1OC)C(=O)O[C@@H]2[C@H]1c2c(c(NCCCCS(=O)(=O)O)c3c(c2OC)OCO3)CCN1C [Compound 4b, 4-(((R)-5-((S)-4,5-dimethoxy-3-oxo-1,3-dihydroisobenzofuran-1-yl)-4-methoxy-6-methyl-5,6,7,8-tetrahydro-[1,3]dioxolo[4,5-g]isoquinolin-9-yl)amino)butane-1-sulfonic acid]
Percent decrease in light scattering of MAP-tubulin (MAPs-rich tubulin): 30 ± 9%
IC50 (PC-3 cells [3]; Homo sapiens, PC-3, 48 h): 490 µM

Compound: COc1cc([C@@H]2c3cc4c(cc3[C@H](O)[C@H]3COC(=O)[C@H]23)OCO4)cc(OC)c1OC [podophyllotoxin]
change in GTPase activity of MAPs-rich tubulin (MAPs rich tubulin): decreased

Compound: COc1ccc2c(c1OC)C(=O)O[C@@H]2[C@H]1c2c(c(Br)c3c(c2OC)OCO3)CCN1C [Compound 2, (S)-3-((R)-9-bromo-4-methoxy-6-methyl-5,6,7,8-tetrahydro-[1,3]dioxolo[4,5-g]isoquinolin-5-yl)-6,7-dimethoxyisobenzofuran-1(3H)-one, reference compound]
IC50 (HeLa cells; Homo sapiens): 436 µM
IC50 (T24 bladder cancer cells; 48 h): 191 µM

Compound: COc1ccc2c(c1OC)C(=O)O[C@@H]2[C@H]1c2c(cc3c(c2OC)OCO3)CCN1C [Compound 1, Noscapine, reference compound]
% Decrease in light scattering of pure tubulin (pure tubulin [5]; 10 µM compound): 5±1.5%
% Decrease in light scattering of pure tubulin (pure tubulin [5]; 25 µM compound): 9±2.6%
% Decrease in light scattering of pure tubulin (pure tubulin [5]; 50 µM compound): 13±2.9%
IC50 (HeLa cells; Homo sapiens): 436 µM
Percent decrease in light scattering of MAP-tubulin (MAPs-rich tubulin): 11 ± 4%
IC50 (MIA PaCa-2 cells; Homo sapiens, MIA PaCa-2, 48 h): 105 µM
AUC(0-t) [2, 8]: 479 ng·h/mL
C0 [2, 8]: 1210 ng/mL
Vd [2, 8]: 4.55 L/kg
clearance [2, 8]: 174 mL/min/kg
half-life [2, 8]: 23.4 min
IC50 (PC-3 cells [3]; Homo sapiens, PC-3, 48 h): 100 µM
change in GTPase activity of MAPs-rich tubulin (MAPs rich tubulin): remained almost unchanged
AUC(0-t) [4, 9]: 603 ng·h/mL
Tmax [4, 9]: 4.8 min
bioavailability [4, 9]: 13%
Cmax ([4]; oral gavage 50 mg/kg, CD-1 mice, plasma, listed as Nos, 50 mg/kg): 1156 ± 19 ng/mL
IC50 (T24 bladder cancer cells; 48 h): 83 µM

Compound: COc1ccc2c(c1OCCCS(=O)(=O)O)C(=O)O[C@@H]2[C@H]1c2c(cc3c(c2OC)OCO3)CCN1C [Compound 6c, 3-(((S)-5-methoxy-1-((R)-4-methoxy-6-methyl-5,6,7,8-tetrahydro-[1,3]dioxolo[4,5-g]isoquinolin-5-yl)-3-oxo-1,3-dihydroisobenzofuran-4-yl)oxy)propane-1-sulfonic acid]
Percent decrease in light scattering of MAP-tubulin (MAPs-rich tubulin): 32 ± 14%
IC50 (PC-3 cells [3]; Homo sapiens, PC-3, 48 h): 275 µM

Compound: COc1ccc2c(c1OC)C(=O)O[C@@H]2[C@H]1c2c(c(NCCC[N+](C)(C)C)c3c(c2OC)OCO3)CCN1C.[Br-] [Compound 4a, 3-(((R)-5-((S)-4,5-dimethoxy-3-oxo-1,3-dihydroisobenzofuran-1-yl)-4-methoxy-6-methyl-5,6,7,8-tetrahydro-[1,3]dioxolo[4,5-g]isoquinolin-9-yl)amino)-N,N,N-trimethylpropan-1-aminium bromide]
Percent decrease in light scattering of MAP-tubulin (MAPs-rich tubulin): 29 ± 5%

Compound: COc1ccc2c(c1OC)C(=O)O[C@@H]2[C@H]1c2c(c(NCCCS(=O)(=O)O)c3c(c2OC)OCO3)CCN1C [Compound 4c, 3-(((R)-5-((S)-4,5-dimethoxy-3-oxo-1,3-dihydroisobenzofuran-1-yl)-4-methoxy-6-methyl-5,6,7,8-tetrahydro-[1,3]dioxolo[4,5-g]isoquinolin-9-yl)amino)propane-1-sulfonic acid]
Percent decrease in light scattering of MAP-tubulin (MAPs-rich tubulin): 27 ± 10%

Compound: COc1ccc2c(c1OCCC[N+](C)(C)C)C(=O)O[C@@H]2[C@H]1c2c(cc3c(c2OC)OCO3)CCN1C.[Br-] [Compound 6a, 3-(((S)-5-methoxy-1-((R)-4-methoxy-6-methyl-5,6,7,8-tetrahydro-[1,3]dioxolo[4,5-g]isoquinolin-5-yl)-3-oxo-1,3-dihydroisobenzofuran-4-yl)oxy)-N,N,N-trimethylpropan-1-aminium bromide]
Percent decrease in light scattering of MAP-tubulin (MAPs-rich tubulin): 19 ± 6%

Continued, in another order:

IC50 (HeLa cells; MTT): 53 µM
IC50 (MIA PaCa-2 cells; MIA Paca-2, 48 h, MTT): 40 µM
CL ([2]; IV 5 mg/kg, CD-1 mice): 512 mL/min/kg
VSS ([2]; IV 5 mg/kg, CD-1 mice): 23.81 L/kg
half-life ([2]; IV 5 mg/kg, CD-1 mice): 22.8 min
AUClast ([2]; IV 5 mg/kg, CD-1 mice, plasma): 145.41 ng·h/mL
C0 ([2]; back extrapolated concentration, IV 5 mg/kg, CD-1 mice, plasma): 259.39 ng/mL
IC50 (PC-3 cells [3]; PC-3 cells, 48 h, MTT): 29 µM
Bioavailability F ([4]; dose normalized AUClast, oral 50 mg/kg vs IV 5 mg/kg, CD-1 mice): 11
Fold increase in F compared to Nos ([4]; CD-1 mice, 50 mg/kg): 0.9 fold
Tmax ([4]; oral gavage 50 mg/kg, CD-1 mice): 4.8 min
AUClast [4, 7]: 164 ng·h/mL
Cmax [4, 7]: 14 ± 7 ng/mL
IC50 (T24 bladder cancer cells; T24, 48 h, MTT): 32 µM
Compound: COc1ccc2c(c1OCCCCS(=O)(=O)O)C(=O)O[C@@H]2[C@H]1c2c(c(Br)c3c(c2OC)OCO3)CCN1C [Compound 8b, 4-(((S)-1-((R)-9-bromo-4-methoxy-6-methyl-5,6,7,8-tetrahydro-[1,3]dioxolo[4,5-g]isoquin-olin-5-yl)-5-methoxy-3-oxo-1,3-dihydroisobenzofuran-4-yl)oxy)butane-1-sulfonic acid]
spindle / mitotic phenotype (PC-3 cells [1]): induced a multipolar phenotype
Percent decrease in light scattering of MAP-tubulin (MAPs-rich tubulin): 68 ± 18%

IC50 (HeLa cells; Homo sapiens): 53 µM
IC50 (MIA PaCa-2 cells; Homo sapiens, MIA PaCa-2, 48 h): 18 µM
AUC(0-t) [2, 8]: 133 ng·h/mL
C0 [2, 8]: 307 ng/mL
Vd [2, 8]: 18.4 L/kg
clearance [2, 8]: 584 mL/min/kg
half-life [2, 8]: 42 min
IC50 (PC-3 cells [3]; Homo sapiens, PC-3, 48 h): 55 µM
AUC(0-t) [4, 9]: 240 ng·h/mL
Tmax [4, 9]: 4.8 min
bioavailability [4, 9]: 21%
Fold increase in F compared to Nos ([4]; CD-1 mice, 50 mg/kg): 1.7 fold
IC50 (T24 bladder cancer cells; 48 h): 4 µM
Compound: COc1ccc2c(c1OCCCS(=O)(=O)O)C(=O)O[C@@H]2[C@H]1c2c(c(Br)c3c(c2OC)OCO3)CCN1C [Compound 8c, 3-(((S)-1-((R)-9-bromo-4-methoxy-6-methyl-5,6,7,8-tetrahydro-[1,3]dioxolo[4,5-g]isoquinolin-5-yl)-5-methoxy-3-oxo-1,3-dihydroisobenzofuran-4-yl)oxy)propane-1-sulfonic acid]
spindle / mitotic phenotype (PC-3 cells [1]): induced a multipolar phenotype
Percent decrease in light scattering of MAP-tubulin (MAPs-rich tubulin): 61 ± 21%
